According to ChEMBL document CHEMBL1671789, “Evaluation of quinazoline analogues as glucocerebrosidase inhibitors with chaperone activity” (J Med Chem, 2011):
Calls of active or inactive are those of the source.

How the values were obtained:
[1] = system: T1, Lysosomal acid glucosylceramidase (Homo sapiens), P04062 [N409S]; test: Activity at recombinant Gcase N370S mutant in human spleen homogenates assessed as hydrolysis of 4-MU-beta-D-glucose at 50 uM; type: tissue-based
T1 sequence (whole entry): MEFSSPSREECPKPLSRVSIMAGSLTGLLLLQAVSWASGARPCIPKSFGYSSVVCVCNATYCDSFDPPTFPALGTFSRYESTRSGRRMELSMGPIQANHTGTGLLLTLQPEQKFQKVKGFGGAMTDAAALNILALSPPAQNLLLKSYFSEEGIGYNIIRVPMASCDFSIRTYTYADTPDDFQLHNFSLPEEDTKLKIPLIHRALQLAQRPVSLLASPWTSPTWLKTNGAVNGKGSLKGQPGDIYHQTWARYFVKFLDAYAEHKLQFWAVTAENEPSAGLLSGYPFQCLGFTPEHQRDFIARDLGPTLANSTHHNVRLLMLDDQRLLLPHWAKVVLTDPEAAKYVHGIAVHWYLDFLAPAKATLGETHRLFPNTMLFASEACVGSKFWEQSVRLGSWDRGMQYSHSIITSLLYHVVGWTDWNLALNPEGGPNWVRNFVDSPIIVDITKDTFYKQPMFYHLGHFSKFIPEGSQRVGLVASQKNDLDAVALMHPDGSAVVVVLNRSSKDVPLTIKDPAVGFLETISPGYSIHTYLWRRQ
How it was run: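 Enzyme source: human spleen homogenate, 27 μg/well, in 50 mM citric acid/K2PO4 buffer pH 5 with 0.01% Tween20. Compound pin-transferred and preincubated 5 min at room temperature. Substrate 4MU-β-glc at 1 mM final, 45 min at 37 °C. Stopped with 1 M NaOH/1 M glycine pH 10. Fluorescence read at 365 nm excitation, 440 nm emission.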

[2] = Inhibition of alpha-glucosidase
[3] = Inhibition of alpha-galactosidase

Row | Structure (SMILES) | Activity [1] | Activity [2] | Activity [3]
1 | O=S(=O)(c1ccc(C(F)(F)F)cc1)N1CCN(c2nc(-c3cccs3)nc3cc(Cl)ccc23)CC1 | inactive | inactive | inactive
2 | O=S(=O)(c1ccc(F)cc1)N1CCN(c2nc(-c3cccc(Br)c3)nc3ccccc23)CC1 | inactive | inactive | inactive
3 | O=S(=O)(c1ccc(F)cc1)N1CCN(c2nc(-c3ccc(F)cc3)nc3cc(Cl)ccc23)CC1 | inactive | inactive | inactive
4 | O=S(=O)(c1ccccc1)N1CCN(c2nc(-c3ccc(F)cc3)nc3cc(Cl)ccc23)CC1 | inactive | inactive | inactive
5 | Cc1ccc(S(=O)(=O)N2CCC(c3nc(-c4cccs4)nc4ccccc34)CC2)cc1 | inactive | inactive | inactive
6 | O=S(=O)(c1ccc(Cl)cc1)N1CCN(c2nc(-c3ccc(F)cc3)nc3cc(Cl)ccc23)CC1 | inactive | inactive | inactive
7 | O=S(=O)(c1ccc(F)cc1)N1CCN(c2nc(-c3cccs3)nc3cc(Cl)ccc23)CC1 | inactive | inactive | inactive
8 | CCCN1CCN(c2nc(-c3cccs3)nc3ccccc23)CC1 | inactive | inactive | inactive
9 | O=[N+]([O-])c1ccccc1S(=O)(=O)N1CCN(c2nc(-c3cccs3)nc3ccccc23)CC1 |  | inactive | inactive
10 | CC(C)(C)c1ccc(S(=O)(=O)N2CCN(c3nc(-c4ccccc4)nc4ccccc34)CC2)cc1 |  | inactive | inactive
11 | Cc1ccc(S(=O)(=O)N2CCN(c3nc(-c4cscn4)nc4ccccc34)CC2)cc1 |  | inactive | inactive
12 | CN1CCOc2cc(S(=O)(=O)N3CCN(c4nc(-c5cccs5)nc5ccccc45)CC3)ccc21 |  | inactive | inactive
13 | CS(=O)(=O)N1CCN(c2nc(-c3cccs3)nc3ccccc23)CC1 |  | inactive | inactive
14 | CC(=O)c1ccccc1S(=O)(=O)N1CCN(c2nc(-c3cccs3)nc3ccccc23)CC1 |  | inactive | inactive
15 | O=S(=O)(c1nccs1)N1CCN(c2nc(-c3cccs3)nc3ccccc23)CC1 |  | inactive | inactive
16 | Cc1ccc(S(=O)(=O)N2CCN(c3nc(-c4cncs4)nc4ccccc34)CC2)cc1 |  | inactive | inactive
17 | O=S(=O)(NCCNc1nc(-c2ccco2)nc2ccccc12)c1ccccc1 |  | inactive | inactive
18 | CN(CCN(C)c1nc(-c2cccs2)nc2ccccc12)C(=O)OC(C)(C)C |  | inactive | inactive
19 | O=S(=O)(c1cccc(Cl)c1)N1CCN(c2nc(-c3ccccc3)nc3ccccc23)CC1 |  | inactive | inactive
20 | O=S(=O)(Cc1ccccc1)N1CCN(c2nc(-c3cccs3)nc3ccccc23)CC1 |  | inactive | inactive

Row | Structure (SMILES) | Activity [1] | Activity [2] | Activity [3]
21 | COc1ccc(S(=O)(=O)N2CCN(c3nc(-c4ccccc4)nc4ccccc34)CC2)cc1 |  | inactive | inactive
22 | COc1cccc(S(=O)(=O)N2CCN(c3nc(-c4cccs4)nc4ccccc34)CC2)c1 |  | inactive | inactive
23 | Cc1ccc(S(=O)(=O)N2CCN(c3nc(-n4cnc5ccccc54)nc4ccccc34)CC2)cc1 |  | inactive | inactive
24 | Cc1ccc(S(=O)(=O)N2CCN(c3nc(-c4cccs4)nc4ncccc34)CC2)cc1 |  | inactive | inactive
25 | O=S(=O)(c1ccccc1Cl)N1CCN(c2nc(-c3ccccc3)nc3ccccc23)CC1 |  | inactive | inactive
26 | O=S(=O)(c1ccc(C(F)(F)F)cc1)N1CCN(c2nc(-c3ccccc3)nc3ccccc23)CC1 |  | inactive | inactive
27 | CCOc1ccc(S(=O)(=O)N2CCN(c3nc(-c4ccccc4)nc4ccccc34)CC2)cc1 |  | inactive | inactive
28 | Cc1ccccc1S(=O)(=O)N1CCN(c2nc(-c3cccs3)nc3ccccc23)CC1 |  | inactive | inactive
29 | O=S(=O)(c1ccc(F)cc1)N1CCN(c2nc(C3CC3)nc3ccccc23)CC1 |  | inactive | inactive
30 | N#Cc1ccc(S(=O)(=O)N2CCN(c3nc(-c4cccs4)nc4ccccc34)CC2)cc1 |  | inactive | inactive
31 | O=S(=O)(c1ccc2c(c1)OCCO2)N1CCN(c2nc(-c3ccccc3)nc3ccccc23)CC1 |  | inactive | inactive
32 | O=C(c1ccc2c(c1)OCCO2)N1CCN(c2nc(-c3cccs3)nc3ccccc23)CC1 |  | inactive | inactive
33 | COc1ccc(-c2nc(N3CCN(S(=O)(=O)c4ccc(C)cc4)CC3)c3ccccc3n2)cc1 |  | inactive | inactive
34 | N#Cc1ccccc1S(=O)(=O)N1CCN(c2nc(-c3ccccc3)nc3ccccc23)CC1 |  | inactive | inactive
35 | CC(C)(C)c1ccc(S(=O)(=O)N2CCN(c3nc(-c4cccs4)nc4ccccc34)CC2)cc1 |  | inactive | inactive
36 | O=S(=O)(c1cccnc1)N1CCN(c2nc(-c3cccs3)nc3ccccc23)CC1 |  | inactive | inactive
37 | CC(C)(C)c1cccc(S(=O)(=O)N2CCN(c3nc(-c4cccs4)nc4ccccc34)CC2)c1 |  | inactive | inactive
38 | Cc1ccc(S(=O)(=O)N2CCN(c3cc(-c4cccs4)nc4ccccc34)CC2)cc1 |  | inactive | inactive
39 | O=S(=O)(c1cc(Cl)cc(Cl)c1)N1CCN(c2nc(-c3cccs3)nc3ccccc23)CC1 |  | inactive | inactive
40 | CC(=O)c1ccc(S(=O)(=O)N2CCN(c3nc(-c4ccccc4)nc4ccccc34)CC2)cc1 |  | inactive | inactive

Row | Structure (SMILES) | Activity [1] | Activity [2] | Activity [3]
41 | COc1ccc(S(=O)(=O)N2CCN(c3nc(-c4cccs4)nc4ccccc34)CC2)cc1OC |  | inactive | inactive
42 | O=S(=O)(c1cccc(Cl)c1)N1CCN(c2nc(-c3cccs3)nc3ccccc23)CC1 |  | inactive | inactive
43 | O=S(=O)(c1ccc(OC(F)(F)F)cc1)N1CCN(c2nc(-c3ccccc3)nc3ccccc23)CC1 |  | inactive | inactive
44 | Oc1ccc(N2CCN(c3nc(-c4cccs4)nc4ccccc34)CC2)cc1 |  | inactive | inactive
45 | Cc1ccc(S(=O)(=O)N2CCN(c3nc(-c4ccnnc4)nc4ccccc34)CC2)cc1 |  | inactive | inactive
46 | CC(=O)c1cccc(S(=O)(=O)N2CCN(c3nc(-c4cccs4)nc4ccccc34)CC2)c1 |  | inactive | inactive
47 | O=S(=O)(c1ccsc1)N1CCN(c2nc(-c3cccs3)nc3ccccc23)CC1 |  | inactive | inactive
48 | O=S(=O)(c1ccc2c(Cl)cccc2c1)N1CCN(c2nc(-c3cccs3)nc3ccccc23)CC1 |  | inactive | inactive
49 | Fc1ccccc1N1CCN(c2nc(-c3cccs3)nc3ccccc23)CC1 |  | inactive | inactive
50 | Cc1ccc(S(=O)(=O)N2CCN(c3ncnc4ccccc34)CC2)cc1 |  | inactive | inactive
51 | O=S(=O)(c1ccc(Br)cc1)N1CCN(c2nc(-c3cccs3)nc3ccccc23)CC1 |  | inactive | inactive
52 | COc1ccc(N2CCN(c3nc(-c4cccs4)nc4ccccc34)CC2)cc1 |  | inactive | inactive
53 | CCOC(=O)c1ccccc1S(=O)(=O)N1CCN(c2nc(-c3cccs3)nc3ccccc23)CC1 |  | inactive | inactive
54 | O=S(=O)(/C=C/c1ccccc1)N1CCN(c2nc(-c3ccccc3)nc3ccccc23)CC1 |  | inactive | inactive
55 | Cc1ccc(S(=O)(=O)N2CCN(c3nc(-c4cnccn4)nc4ccccc34)CC2)cc1 |  | inactive | inactive
56 | Cc1ccc(S(=O)(=O)N2CCN(c3nc(-c4ccoc4)nc4ccccc34)CC2)cc1 |  | inactive | inactive
57 | CC(C)(C)C(=O)OCCNc1nc(-c2cccs2)nc2ccccc12 |  | inactive | inactive
58 | Cc1cccc(S(=O)(=O)N2CCN(c3nc(-c4cccs4)nc4ccccc34)CC2)c1 |  | inactive | inactive
59 | Cc1ccc(S(=O)(=O)N2CCN(c3ccnc(-c4cccs4)n3)CC2)cc1 |  | inactive | inactive
60 | CC(C)S(=O)(=O)N1CCN(c2nc(-c3cccs3)nc3ccccc23)CC1 |  | inactive | inactive
